Laboratory results: ChEMBL document CHEMBL4680253, “Hybrids of MEK inhibitor and NO donor as multitarget antitumor drugs” (Eur J Med Chem, 2020)
Activity calls are given as the source filed them. The calls are words filed in the database; no cut-off is given here.

Legend:
A549 = test: Antiproliferative activity against human A549 cells harboring KRAS G12S mutant assessed as inhibition of cell viability after 96 hrs by Celltiter-Glo assay; assay type: functional, cell-based; conditions: A549, 96 h
HL-60 = test: Antiproliferative activity against human HL60 cells harboring NRAS […] mutant assessed as inhibition of cell viability after 96 hrs by Celltiter-Glo assay; assay type: functional, cell-based; conditions: HL-60, 96 h
MDA-MB-231 [1] = test: Antiproliferative activity against human MDA-MB-231 cells harboring KRAS G13D/BRAF G464V mutant assessed as inhibition of cell viability after 96 hrs by Celltiter-Glo assay; assay type: functional, cell-based; conditions: MDA-MB-231, 96 h
[2] = Antiproliferative activity against human A375 cells harboring BRAF V600E mutant assessed as inhibition of cell viability after 96 hrs by Celltiter-Glo assay; assay type: functional, cell-based, A375/R; conditions: A-375, 96 h
HCT-116 = test: Antiproliferative activity against human HCT116 cells harboring KRAS G13D mutant assessed as inhibition of cell viability after 96 hrs by Celltiter-Glo assay; assay type: functional, cell-based; conditions: HCT-116, 96 h
[3] = Prodrug release in human HCT-116 cells assessed as increase in intracellular NO level at 100 uM measured after 2 hr by DAF-FM DA reagent based laser confocal scanning microscopy; conditions: hct-116, 2 h
L02 = test: Cytotoxicity against human HL7702 cells assessed as reduction in cell viability after 96 hrs by Celltiter-Glo assay; assay type: cell-based; conditions: L02, 96 h
Procedure, shortened: (§1)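 Cells kept at 37 °C in humidified 5% CO2 with 10% FBS; Vero in DMEM, HL7702 in RPMI-1640. Compounds added to plated cells and incubated 96 h at 37 °C. Viability read by CellTiter-Glo reagent added directly to the wells. IC50 fitted from the readings.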

Vero = test: Cytotoxicity against African green monkey Vero cells assessed as reduction in cell viability after 96 hrs by Celltiter-Glo assay; assay type: cell-based; conditions: Chlorocebus sabaeus; procedure, shortened: as §1
[4] = biological target: T1, Dual specificity mitogen-activated protein kinase kinase; MEK1/2 (Homo sapiens) (UniProt P36507+Q02750); test: Inhibition of MEK in human A549 cells assessed as reduction in ERK phosphorylation at 1 uM incubated for 2 hrs by Western blot analysis; assay type: cell-based
T1 sequence (P36507 whole entry, looked up): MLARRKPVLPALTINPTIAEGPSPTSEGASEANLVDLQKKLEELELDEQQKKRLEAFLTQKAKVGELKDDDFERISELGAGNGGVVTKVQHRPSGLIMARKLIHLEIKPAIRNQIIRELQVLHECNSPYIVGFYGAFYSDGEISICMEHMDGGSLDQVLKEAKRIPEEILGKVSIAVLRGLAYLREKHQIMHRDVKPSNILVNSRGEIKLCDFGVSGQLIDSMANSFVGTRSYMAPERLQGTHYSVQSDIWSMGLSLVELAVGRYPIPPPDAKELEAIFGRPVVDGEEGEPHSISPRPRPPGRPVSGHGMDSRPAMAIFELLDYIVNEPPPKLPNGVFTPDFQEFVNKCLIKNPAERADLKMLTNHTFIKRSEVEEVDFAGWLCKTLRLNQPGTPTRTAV
T1 sequence (Q02750 whole entry, looked up): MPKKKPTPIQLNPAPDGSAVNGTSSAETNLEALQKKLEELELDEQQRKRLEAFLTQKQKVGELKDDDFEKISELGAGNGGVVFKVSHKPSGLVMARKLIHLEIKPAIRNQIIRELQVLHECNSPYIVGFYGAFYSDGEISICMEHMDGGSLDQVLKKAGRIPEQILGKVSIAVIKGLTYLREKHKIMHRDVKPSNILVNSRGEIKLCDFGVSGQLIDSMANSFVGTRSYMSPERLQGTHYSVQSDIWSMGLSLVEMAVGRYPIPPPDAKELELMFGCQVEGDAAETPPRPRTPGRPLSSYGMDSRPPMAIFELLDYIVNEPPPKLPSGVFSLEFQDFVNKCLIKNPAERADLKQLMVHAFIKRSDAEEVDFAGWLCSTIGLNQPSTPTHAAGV
Procedure, shortened: (§2)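 A549 cells in RPMI-1640 with 10% FBS, treated 2 h. Cells lysed in RIPA with protease/phosphatase inhibitors on ice for 20 min. Equal protein run on 4-20% SDS-PAGE and blotted to PVDF. Membranes blocked in 5% milk, then probed overnight at 4 °C with rabbit mAbs to pMEK, MEK, pERK and ERK, followed by HRP secondary. GAPDH used as loading control.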

MDA-MB-231 [5] = test: Induction of apoptosis in human MDA-MB-231 cells assessed as early apoptotic cells at 1 uM incubated for 24 hrs by AnnexinV-FITC and propidium iodide staining based flow cytometry (reference value: 4.4%); assay type: functional
MDA-MB-231 [6] = test: Induction of apoptosis in human MDA-MB-231 cells assessed as early apoptotic cells at 10 uM incubated for 24 hrs by AnnexinV-FITC and propidium iodide staining based flow cytometry (reference value: 4.4%); assay type: functional
[7] = biological target: T1, Dual specificity mitogen-activated protein kinase kinase; MEK1/2 (Homo sapiens); test: Inhibition of MEK in human A549 cells assessed as reduction in MEK phosphorylation at 10 uM incubated for 2 hrs by Western blot analysis; assay type: cell-based; procedure, shortened: as §2
MDA-MB-231 [8] = test: Induction of apoptosis in human MDA-MB-231 cells assessed as late apoptotic cells at 1 uM incubated for 24 hrs by AnnexinV-FITC and propidium iodide staining based flow cytometry (reference value: 3.54%); assay type: functional
MDA-MB-231 [9] = test: Induction of apoptosis in human MDA-MB-231 cells assessed as necrotic cells at 1 uM incubated for 24 hrs by AnnexinV-FITC and propidium iodide staining based flow cytometry (reference value: 1.084%); assay type: functional
MDA-MB-231 [10] = test: Induction of apoptosis in human MDA-MB-231 cells assessed as late apoptotic cells at 10 uM incubated for 24 hrs by AnnexinV-FITC and propidium iodide staining based flow cytometry (reference value: 3.54%); assay type: functional
MDA-MB-231 [11] = test: Induction of apoptosis in human MDA-MB-231 cells assessed as viable cells at 10 uM incubated for 24 hrs by AnnexinV-FITC and propidium iodide staining based flow cytometry (reference value: 90.962%); assay type: functional; conditions: read-out: Activity
MDA-MB-231 [12] = test: Induction of apoptosis in human MDA-MB-231 cells assessed as necrotic cells at 10 uM incubated for 24 hrs by AnnexinV-FITC and propidium iodide staining based flow cytometry (reference value: 1.084%); assay type: functional
[13] = biological target: T1, Dual specificity mitogen-activated protein kinase kinase; MEK1/2 (Homo sapiens); test: Inhibition of MEK in human MDA-MB-231 cells assessed as reduction in MEK phosphorylation at 1 to 10 uM incubated for 2 hrs by Western blot analysis; assay type: cell-based; conditions: dose 1-10 µM
Procedure, shortened: (§3)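 MDA-MB-231 in RPMI-1640 with 10% FBS. Dose series at 1, 3 and 10 µM for 2 h or 24 h; time course at 1 µM or 10 µM over several time points. RIPA lysates with protease/phosphatase inhibitors, equal protein on 4-20% SDS-PAGE, PVDF transfer, 5% milk block. Probed overnight at 4 °C for pMEK, MEK, pERK and ERK, then HRP secondary.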

[14] = biological target: T1, Dual specificity mitogen-activated protein kinase kinase; MEK1/2 (Homo sapiens); test: Inhibition of MEK in human MDA-MB-231 cells assessed as reduction in ERK phosphorylation at 1 to 10 uM incubated for 2 hrs by Western blot analysis; assay type: cell-based; conditions: dose 1-10 µM; procedure, shortened: as §3
MDA-MB-231 [15] = test: Induction of apoptosis in human MDA-MB-231 cells assessed as viable cells at 1 uM incubated for 24 hrs by AnnexinV-FITC and propidium iodide staining based flow cytometry (reference value: 90.962%); assay type: functional; conditions: read-out: Activity

Structure (SMILES)	IC50 (A549)	IC50 (HL-60)	IC50 (MDA-MB-231 [1])	IC50 [2]	IC50 (HCT-116)	Drug metabolism [3]	also measured
CNS(=O)(=O)Nc1cccc(Cc2c(C)c3ccc(OCCO)cc3oc2=O)c1F	> 5000 nM	100 nM	2190 nM	150 nM	3470 nM	Metabolite_Notdetected	–
Cc1c(Cc2cccc(NS(=O)(=O)NCCC#N)c2F)c(=O)oc2cc(OCCOc3no[n+]([O-])c3S(=O)(=O)c3ccccc3)ccc12	2610 nM	640 nM	270 nM	660 nM	760 nM	Metabolite_Detected	–
CNS(=O)(=O)Nc1cccc(Cc2c(C)c3ccc(OCCCCOc4no[n+]([O-])c4S(=O)(=O)c4ccccc4)cc3oc2=O)c1F	3490 nM	–	200 nM	–	2780 nM	Metabolite_Detected	IC50 (L02): 1930 nM; IC50 (Vero): 2980 nM
COCCNS(=O)(=O)Nc1cccc(Cc2c(C)c3ccc(OCCOc4no[n+]([O-])c4S(=O)(=O)c4ccccc4)cc3oc2=O)c1F	2270 nM	310 nM	380 nM	540 nM	710 nM	Metabolite_Detected	–
Cc1c(Cc2cccc(NS(=O)(=O)NC(C)C)c2F)c(=O)oc2cc(OCCOc3no[n+]([O-])c3S(=O)(=O)c3ccccc3)ccc12	2990 nM	550 nM	860 nM	970 nM	1230 nM	Metabolite_Detected	–
CONS(=O)(=O)Nc1cccc(Cc2c(C)c3ccc(OCCOc4no[n+]([O-])c4S(=O)(=O)c4ccccc4)cc3oc2=O)c1F	3750 nM	5640 nM	310 nM	870 nM	1010 nM	Metabolite_Detected	–
CNS(=O)(=O)Nc1cccc(Cc2c(C)c3ccc(OCCCCO)cc3oc2=O)c1F	> 5000 nM	–	3200 nM	–	7350 nM	Metabolite_Notdetected	–
Cc1c(Cc2cccc(NS(=O)(=O)NCC(F)(F)F)c2F)c(=O)oc2cc(OCCO)ccc12	> 5000 nM	780 nM	7720 nM	930 nM	10300 nM	Metabolite_Notdetected	–
CONS(=O)(=O)Nc1cccc(Cc2c(C)c3ccc(OCCO)cc3oc2=O)c1F	–	–	–	–	–	Metabolite_Notdetected	–
CNS(=O)(=O)Nc1nccc(Cc2c(C)c3ccc(Oc4ncccn4)cc3oc2=O)c1F [AVUTOMETINIB]	1240 nM	6 nM	170 nM	17 nM	53 nM	Metabolite_Notdetected	inhibition [4]: Active; Activity (MDA-MB-231 [5]): 8.45%; Activity (MDA-MB-231 [6]): 7.32%; inhibition [7]: Active; Activity (MDA-MB-231 [8]): 1.92%; Activity (MDA-MB-231 [9]): 0.87%; Activity (MDA-MB-231 [10]): 2.37%; viability at 10 µM (MDA-MB-231 [11]): 89.7%; Activity (MDA-MB-231 [12]): 0.57%; inhibition [13]: Active; IC50 (L02): 17300 nM; inhibition [14]: Active; IC50 (Vero): > 50000 nM; viability at 1 µM (MDA-MB-231 [15]): 88.8%
